Here are results for eight molecules from ChEMBL document CHEMBL2390927, “Design, synthesis and antimicrobial evaluation of novel benzimidazole type of Fluconazole analogues and their synergistic effects with Chloromycin, Norfloxacin and Fluconazole” (2013).

In brackets after ≈: the same amount, converted by molar mass.

One assay concerns Micrococcus luteus. Nature of the assay: Antibacterial activity against Micrococcus luteus ATCC 4698 after 24 hrs by two-fold serial dilution method. The assay is classed as functional. As to conditions: ATCC 4698, 24 h. The procedure, abridged:
(§1)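 MIC taken as the lowest concentration giving complete growth inhibition, by standard two-fold serial dilution in 96-well plates following NCCLS. Stocks in DMSO, diluted in Mueller–Hinton broth. Inoculum adjusted with sterile saline to 1 × 10⁵ CFU. DMSO with inoculum and no drug served as solvent control. Growth read visually and spectrophotometrically, in triplicate.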

In another assay the test system is Candida albicans. The experiment in a line: Antifungal activity against Candida albicans ATCC 76615 after 24 hrs by two-fold serial dilution method. Type of assay: functional. As to conditions: ATCC 76615, 24 h. The procedure, abridged:
(§2)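 Spore suspension in sterile distilled water from one-day-old cultures on Sabouraud agar, final 1–5 × 10³ spore mL⁻¹. Compound stocks diluted in sterile RPMI 1640 as two-fold serial dilutions in microdilution plates. MIC is the lowest concentration completely inhibiting growth. Growth monitored visually and spectrophotometrically, in triplicate.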

The next assay concerns Salmonella typhi. Nature of the assay: Antibacterial activity against Bacillus typhi after 24 hrs by two-fold serial dilution method. The assay is classed as functional, Salmonella enterica subsp. enterica serovar Typhi. To be noted: Salmonella enterica. In outline: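 Two-fold serial dilution in 96-well plates following NCCLS; compounds dissolved in DMSO as stocks, then diluted in Mueller-Hinton broth; bacterial suspension adjusted with sterile saline to 1 × 10⁵ CFU; MIC taken as lowest concentration completely inhibiting growth, monitored visually and spectrophotometrically; DMSO-plus-inoculum well as solvent control; triplicate.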

Another assay deals with Pseudomonas aeruginosa. The experiment in a line: Antibacterial activity against Pseudomonas aeruginosa ATCC 27853 after 24 hrs by two-fold serial dilution method. The assay is classed as functional. To be noted: ATCC 27853, 24 h. The procedure, abridged:
as §1

In another assay the test system is Candida. Nature of the assay: Antifungal activity against Candida mycoderma after 24 hrs by two-fold serial dilution method. The assay is classed as functional. In outline: as §2
The subject of a further assay is Bacillus. The experiment in a line: Antibacterial activity against Bacillus proteus ATCC 13315 after 24 hrs by two-fold serial dilution method. The assay is classed as functional. As to conditions: ATCC 13315, 24 h. In outline:
as §1

Assay [1] relates to Staphylococcus aureus. Nature of the assay: Antibacterial activity against methicillin-resistant Staphylococcus aureus N315 after 24 hrs by two-fold serial dilution method. As to conditions: N315, 24 h. Type of assay: functional.
A further assay concerns Aspergillus flavus. The experiment in a line: Antifungal activity against Aspergillus flavus after 24 hrs by two-fold serial dilution method. The assay is classed as functional. The procedure, abridged:
as §2

Another assay relates to Saccharomyces cerevisiae. The experiment in a line: Antifungal activity against Saccharomyces cerevisiae after 24 hrs by two-fold serial dilution method. The assay is classed as functional. In outline:
as §2

In assay [2] the test system is Staphylococcus aureus. The experiment in a line: Antibacterial activity against Staphylococcus aureus ATCC 6538 after 24 hrs by two-fold serial dilution method. Type of assay: functional. As to conditions: ATCC 6538, 24 h.
The test system of another assay is Escherichia coli. Nature of the assay: Antibacterial activity against Escherichia coli JM109 after 24 hrs by two-fold serial dilution method. As to conditions: JM109, 24 h. The assay is classed as functional.
In a further assay the test system is Bacillus subtilis. Nature of the assay: Antibacterial activity against Bacillus subtilis ATCC 21216 after 24 hrs by two-fold serial dilution method. To be noted: ATCC 21216, 24 h. Type of assay: functional. In outline:
as §1

Another assay has as its system Cyberlindnera jadinii. The experiment in a line: Antifungal activity against Candida utilis after 24 hrs by two-fold serial dilution method. Type of assay: functional. To be noted: Williopsis jadinii. In outline:
as §2

For orientation: MIC means the lowest concentration found to suppress growth. Lower therefore signals greater potency.

For the molecule `CCCCCCCCN(Cc1nc2ccccc2[nH]1)c1ccc(C)cc1`, the minimal inhibitory concentration (MIC) in the assay on Micrococcus luteus was determined as 128 µg/mL (≈ 366 µM); in the assay on Candida albicans, 16 µg/mL (≈ 45.8 µM); in the assay with Salmonella typhi it was 64 µg/mL (≈ 183 µM); with Pseudomonas aeruginosa, 16 µg/mL (≈ 45.8 µM); against Candida, 32 µg/mL (≈ 91.6 µM); against Bacillus, 64 µg/mL (≈ 183 µM). The MIC in the assay with Staphylococcus aureus [1] amounted to 128 µg/mL (≈ 366 µM); against Aspergillus flavus, 64 µg/mL (≈ 183 µM); in the assay on Saccharomyces cerevisiae, 16 µg/mL (≈ 45.8 µM); in the assay with Staphylococcus aureus [2] it was 32 µg/mL (≈ 91.6 µM); with Escherichia coli, 128 µg/mL (≈ 366 µM); in the assay with Bacillus subtilis, 16 µg/mL (≈ 45.8 µM). In the assay with Cyberlindnera jadinii, this molecule registered an MIC of 32 µg/mL (≈ 91.6 µM).

As for `CCCCCCCCCCN(Cc1nc2ccccc2[nH]1)c1ccc(C)cc1`, the MIC in the assay with Micrococcus luteus came out at 128 µg/mL (≈ 339 µM); in the assay on Candida albicans, 64 µg/mL (≈ 170 µM); in the assay on Salmonella typhi, 128 µg/mL (≈ 339 µM); in the assay on Pseudomonas aeruginosa, 128 µg/mL (≈ 339 µM); against Candida it was 128 µg/mL (≈ 339 µM); against Bacillus, 256 µg/mL (≈ 678 µM). Moreover, the MIC in the assay with Staphylococcus aureus [1] is 64 µg/mL (≈ 170 µM); with Aspergillus flavus it was 64 µg/mL (≈ 170 µM); against Saccharomyces cerevisiae it was 32 µg/mL (≈ 84.8 µM); against Staphylococcus aureus [2], 128 µg/mL (≈ 339 µM); in the assay with Escherichia coli, 128 µg/mL (≈ 339 µM); against Bacillus subtilis it was 64 µg/mL (≈ 170 µM). For the same molecule, the lowest concentration to inhibit growth against Cyberlindnera jadinii (MIC) was 64 µg/mL (≈ 170 µM).

As for `CCCCCCCCCCCCN(Cc1nc2ccccc2[nH]1)c1ccc(C)cc1`, the MIC with Micrococcus luteus is 64 µg/mL (≈ 158 µM); against Candida albicans, 64 µg/mL (≈ 158 µM); against Salmonella typhi, 64 µg/mL (≈ 158 µM); with Pseudomonas aeruginosa it was 128 µg/mL (≈ 316 µM); against Candida, 16 µg/mL (≈ 39.4 µM); against Bacillus, 64 µg/mL (≈ 158 µM). Besides, the MIC against Staphylococcus aureus [1] was 128 µg/mL (≈ 316 µM); against Aspergillus flavus, 64 µg/mL (≈ 158 µM); in the assay with Saccharomyces cerevisiae, 64 µg/mL (≈ 158 µM); in the assay with Staphylococcus aureus [2], 64 µg/mL (≈ 158 µM); against Escherichia coli it was 128 µg/mL (≈ 316 µM); against Bacillus subtilis, 128 µg/mL (≈ 316 µM). In the assay on Cyberlindnera jadinii, this molecule displayed an MIC of 32 µg/mL (≈ 78.9 µM).

Take `CCCCCCCCCCCCCCCCCCN(Cc1nc2ccccc2[nH]1)c1ccc(C)cc1`: the MIC against Micrococcus luteus came out at 256 µg/mL (≈ 523 µM); in the assay on Candida albicans it was 32 µg/mL (≈ 65.3 µM); with Salmonella typhi it was 64 µg/mL (≈ 131 µM); against Pseudomonas aeruginosa, 64 µg/mL (≈ 131 µM); with Candida it was 32 µg/mL (≈ 65.3 µM); with Bacillus, 64 µg/mL (≈ 131 µM). Besides, the MIC in the assay on Staphylococcus aureus [1] was 128 µg/mL (≈ 261 µM); in the assay on Aspergillus flavus, 64 µg/mL (≈ 131 µM); in the assay on Saccharomyces cerevisiae, 64 µg/mL (≈ 131 µM); with Staphylococcus aureus [2] it was 128 µg/mL (≈ 261 µM); with Escherichia coli it was 256 µg/mL (≈ 523 µM); against Bacillus subtilis it was 64 µg/mL (≈ 131 µM). The MIC against Cyberlindnera jadinii was found to be 32 µg/mL (≈ 65.3 µM).

On to `Fc1ccccc1N(Cc1ccc(Cl)c(Cl)c1)Cc1nc2ccccc2[nH]1`, for which the MIC in the assay with Micrococcus luteus stood at 128 µg/mL (≈ 320 µM); in the assay on Candida albicans, 32 µg/mL (≈ 79.9 µM); against Salmonella typhi, 128 µg/mL (≈ 320 µM); with Pseudomonas aeruginosa, 64 µg/mL (≈ 160 µM); against Candida, 32 µg/mL (≈ 79.9 µM); against Bacillus, 64 µg/mL (≈ 160 µM). For the same molecule, the MIC in the assay on Staphylococcus aureus [1] stood at 128 µg/mL (≈ 320 µM); with Aspergillus flavus it was 64 µg/mL (≈ 160 µM); against Saccharomyces cerevisiae it was 64 µg/mL (≈ 160 µM); in the assay with Staphylococcus aureus [2], 64 µg/mL (≈ 160 µM); with Escherichia coli, 32 µg/mL (≈ 79.9 µM); in the assay on Bacillus subtilis, 32 µg/mL (≈ 79.9 µM). This molecule also returned an MIC in the assay with Cyberlindnera jadinii of 32 µg/mL (≈ 79.9 µM).

Consider `FC(F)(F)c1cccc(N(Cc2nc3ccccc3[nH]2)Cc2ccc(Cl)cc2Cl)c1`, for which the MIC in the assay with Micrococcus luteus is 32 µg/mL (≈ 71.1 µM); against Candida albicans it was 64 µg/mL (≈ 142 µM); in the assay on Salmonella typhi, 32 µg/mL (≈ 71.1 µM); against Pseudomonas aeruginosa, 32 µg/mL (≈ 71.1 µM); in the assay with Candida, 32 µg/mL (≈ 71.1 µM); against Bacillus, 64 µg/mL (≈ 142 µM). For the same molecule, the MIC against Staphylococcus aureus [1] turned out to be 32 µg/mL (≈ 71.1 µM); in the assay with Aspergillus flavus, 64 µg/mL (≈ 142 µM); against Saccharomyces cerevisiae, 32 µg/mL (≈ 71.1 µM); with Staphylococcus aureus [2] it was 32 µg/mL (≈ 71.1 µM); with Escherichia coli, 64 µg/mL (≈ 142 µM); with Bacillus subtilis, 64 µg/mL (≈ 142 µM). This molecule registered an MIC with Cyberlindnera jadinii of 32 µg/mL (≈ 71.1 µM).

As for `Fc1ccc(N(Cc2nc3ccccc3[nH]2)Cc2ccc(Cl)cc2Cl)cc1`, the MIC worked out at 64 µg/mL (≈ 160 µM) against Micrococcus luteus; 32 µg/mL (≈ 79.9 µM) against Candida albicans; 64 µg/mL (≈ 160 µM) with Salmonella typhi; 64 µg/mL (≈ 160 µM) against Pseudomonas aeruginosa; 64 µg/mL (≈ 160 µM) with Candida; 32 µg/mL (≈ 79.9 µM) with Bacillus. The MIC amounted to 64 µg/mL (≈ 160 µM) in the assay on Staphylococcus aureus [1]; 64 µg/mL (≈ 160 µM) in the assay with Aspergillus flavus; 64 µg/mL (≈ 160 µM) in the assay with Saccharomyces cerevisiae; 32 µg/mL (≈ 79.9 µM) against Staphylococcus aureus [2]; 128 µg/mL (≈ 320 µM) against Escherichia coli; 64 µg/mL (≈ 160 µM) in the assay with Bacillus subtilis. In the assay on Cyberlindnera jadinii, this molecule yielded an MIC of 32 µg/mL (≈ 79.9 µM).

Turning to `Cc1ccc(N(Cc2nc3ccccc3[nH]2)Cc2ccccc2Cl)cc1`, the minimal inhibitory concentration (MIC) against Micrococcus luteus is 128 µg/mL (≈ 354 µM); against Candida albicans it was 32 µg/mL (≈ 88.4 µM); against Salmonella typhi, 64 µg/mL (≈ 177 µM); against Pseudomonas aeruginosa it was 32 µg/mL (≈ 88.4 µM); against Candida it was 32 µg/mL (≈ 88.4 µM); against Bacillus it was 32 µg/mL (≈ 88.4 µM). Also, the MIC was determined as 128 µg/mL (≈ 354 µM) against Staphylococcus aureus [1]; 32 µg/mL (≈ 88.4 µM) against Aspergillus flavus; 64 µg/mL (≈ 177 µM) in the assay with Saccharomyces cerevisiae; 64 µg/mL (≈ 177 µM) in the assay on Staphylococcus aureus [2]; 32 µg/mL (≈ 88.4 µM) in the assay with Escherichia coli; 64 µg/mL (≈ 177 µM) against Bacillus subtilis. In addition, the lowest concentration to inhibit growth in the assay on Cyberlindnera jadinii (MIC) was 32 µg/mL (≈ 88.4 µM).
